Measured values taken from ChEMBL document CHEMBL1143422, “In vitro selection and characterization of human immunodeficiency virus type 2 with decreased susceptibility to lopinavir” (Antimicrob Agents Chemother, 2007).

System: Human immunodeficiency virus 2
Experiment: Antiviral activity against HIV2 MS infected in human MT4 cells assessed as reduction in virus-induced cytopathic effect after 5 days by MTT assay
Assay type: functional, organism-based
Conditions: Human immunodeficiency virus 2, MT4, 120 h
Summary of the method: (§1)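 MT4 cells were infected 1 h with 50–100 pg RNA virus, washed twice, and exposed in triplicate to half-log PI dilutions (DMSO 1% final) for 5 days at 37°C. Cell viability was read by MTT: 4 h, SDS/HCl lysis overnight, OD at 570/650 nm. Cytopathic-effect reduction was scaled between infected and uninfected controls. EC50 by nonlinear regression, mean of three experiments.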

Structure (SMILES)	EC50 [nM]
CC(C)CN(C[C@@H](O)[C@H](Cc1ccccc1)NC(=O)O[C@H]1CCOC1)S(=O)(=O)c1ccc(N)cc1 [AMPRENAVIR]	900
COC(=O)N[C@H](C(=O)N[C@@H](Cc1ccccc1)[C@@H](O)CN(Cc1ccc(-c2ccccn2)cc1)NC(=O)[C@@H](NC(=O)OC)C(C)(C)C)C(C)(C)C [ATAZANAVIR]	20

System: Human immunodeficiency virus 2
Experiment: Antiviral activity against HIV2 CBL-23 infected in human PBMC assessed as inhibition of virus production after 5 days by Lenti-RT activity assay
Assay type: functional, organism-based
Conditions: Human immunodeficiency virus 2, CBL-23, 120 h
Summary of the method: (§2)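 PBMCs were stimulated with PHA (5 μg/ml) for 3 days, then kept in 20% FBS medium with IL-2 (50 U/ml). Cells were infected 1 h with 50–100 pg RNA virus, washed twice, and given half-log PI dilutions (DMSO 1% final) in triplicate. After 5 days at 37°C, supernatant RT was read versus infected control. EC50 by nonlinear regression, mean of three experiments.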

Structure (SMILES)	EC50 [nM]
CC(C)CN(C[C@@H](O)[C@H](Cc1ccccc1)NC(=O)O[C@H]1CCOC1)S(=O)(=O)c1ccc(N)cc1 [AMPRENAVIR]	939
COC(=O)N[C@H](C(=O)N[C@@H](Cc1ccccc1)[C@@H](O)CN(Cc1ccc(-c2ccccn2)cc1)NC(=O)[C@@H](NC(=O)OC)C(C)(C)C)C(C)(C)C [ATAZANAVIR]	39

System: Human immunodeficiency virus 2
Experiment: Antiviral activity against HIV2 CDC310319 isolate infected in human PBMC assessed as inhibition of virus production after 5 days by Lenti-RT activity assay
Assay type: functional, organism-based
Conditions: Human immunodeficiency virus 2, 120 h
Summary of the method: as §2

Structure (SMILES)	EC50 [nM]
CC(C)CN(C[C@@H](O)[C@H](Cc1ccccc1)NC(=O)O[C@H]1CCOC1)S(=O)(=O)c1ccc(N)cc1 [AMPRENAVIR]	674
COC(=O)N[C@H](C(=O)N[C@@H](Cc1ccccc1)[C@@H](O)CN(Cc1ccc(-c2ccccn2)cc1)NC(=O)[C@@H](NC(=O)OC)C(C)(C)C)C(C)(C)C [ATAZANAVIR]	110

System: not listed separately
Experiment: (§3) Ratio of EC50 for HIV2 MS to EC50 for HIV1 NL4-3 infected in human MT4 cells
Assay type: functional
Conditions: not given

Structure (SMILES)	Ratio EC50
COC(=O)N[C@H](C(=O)N[C@@H](Cc1ccccc1)[C@@H](O)CN(Cc1ccc(-c2ccccn2)cc1)NC(=O)[C@@H](NC(=O)OC)C(C)(C)C)C(C)(C)C [ATAZANAVIR]	4

System: MT4
Experiment: as §3
Assay type: functional
Conditions: not given

Structure (SMILES)	Ratio EC50
CC(C)CN(C[C@@H](O)[C@H](Cc1ccccc1)NC(=O)O[C@H]1CCOC1)S(=O)(=O)c1ccc(N)cc1 [AMPRENAVIR]	12.5

System: not listed separately
Experiment: (§4) Ratio of EC50 for HIV2 CBL-23 infected in human PBMC to EC50 for HIV1 NL4-3 infected in human MT4 cells
Assay type: functional
Conditions: not given

Structure (SMILES)	Ratio EC50
COC(=O)N[C@H](C(=O)N[C@@H](Cc1ccccc1)[C@@H](O)CN(Cc1ccc(-c2ccccn2)cc1)NC(=O)[C@@H](NC(=O)OC)C(C)(C)C)C(C)(C)C [ATAZANAVIR]	7.8

System: PBMC
Experiment: as §4
Assay type: functional
Conditions: not given

Structure (SMILES)	Ratio EC50
CC(C)CN(C[C@@H](O)[C@H](Cc1ccccc1)NC(=O)O[C@H]1CCOC1)S(=O)(=O)c1ccc(N)cc1 [AMPRENAVIR]	13

System: not listed separately
Experiment: (§5) Ratio of EC50 for HIV2 CDC310319 infected in human PBMC to EC50 for HIV1 NL4-3 infected in human MT4 cells
Assay type: functional
Conditions: not given

Structure (SMILES)	Ratio EC50
COC(=O)N[C@H](C(=O)N[C@@H](Cc1ccccc1)[C@@H](O)CN(Cc1ccc(-c2ccccn2)cc1)NC(=O)[C@@H](NC(=O)OC)C(C)(C)C)C(C)(C)C [ATAZANAVIR]	22

System: PBMC
Experiment: as §5
Assay type: functional
Conditions: not given

Structure (SMILES)	Ratio EC50
CC(C)CN(C[C@@H](O)[C@H](Cc1ccccc1)NC(=O)O[C@H]1CCOC1)S(=O)(=O)c1ccc(N)cc1 [AMPRENAVIR]	9.2

System: Human immunodeficiency virus 2
Experiment: Antiviral activity against wild type HIV2 ROD infected in human CEM cells assessed as inhibition of virus production after 7 days by Lenti-RT activity assay
Assay type: functional, organism-based
Conditions: Human immunodeficiency virus 2, ROD, CCRF-CEM, 168 h

Structure (SMILES)	EC50 [nM]
CC(C)CN(C[C@@H](O)[C@H](Cc1ccccc1)NC(=O)O[C@H]1CCOC1)S(=O)(=O)c1ccc(N)cc1 [AMPRENAVIR]	855
COC(=O)N[C@H](C(=O)N[C@@H](Cc1ccccc1)[C@@H](O)CN(Cc1ccc(-c2ccccn2)cc1)NC(=O)[C@@H](NC(=O)OC)C(C)(C)C)C(C)(C)C [ATAZANAVIR]	34

System: Human immunodeficiency virus 2
Experiment: Antiviral activity against HIV2 ROD with protease G17N mutation infected in human CEM cells assessed as inhibition of virus production after 7 days by Lenti-RT activity assay
Assay type: functional, organism-based
Conditions: Human immunodeficiency virus 2, ROD, CCRF-CEM, 168 h
Summary of the method: (§6)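 Protease mutant clones of HIV-2ROD came from site-directed mutagenesis of pSL-3, with stocks made by 293T transfection. CEM174 cells were infected with 100 pg RT of virus for 2 h at 37°C, washed, and seeded at 2 × 10^5 cells/ml. PI was added as 1:4 serial dilutions, 1% DMSO final, and incubated 7 days. Supernatant RT was read, in triplicate. EC50 came from nonlinear regression, and fold-change is mutant EC50 divided by HIV-2ROD EC50.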

Structure (SMILES)	EC50 [nM]
CC(C)CN(C[C@@H](O)[C@H](Cc1ccccc1)NC(=O)O[C@H]1CCOC1)S(=O)(=O)c1ccc(N)cc1 [AMPRENAVIR]	583
COC(=O)N[C@H](C(=O)N[C@@H](Cc1ccccc1)[C@@H](O)CN(Cc1ccc(-c2ccccn2)cc1)NC(=O)[C@@H](NC(=O)OC)C(C)(C)C)C(C)(C)C [ATAZANAVIR]	20

System: Human immunodeficiency virus 2
Experiment: Antiviral activity against HIV2 ROD with protease V47A mutation infected in human CEM cells assessed as inhibition of virus production after 7 days by Lenti-RT activity assay
Assay type: functional, organism-based
Conditions: Human immunodeficiency virus 2, ROD, CCRF-CEM, 168 h
Summary of the method: as §6

Structure (SMILES)	EC50 [nM]
CC(C)CN(C[C@@H](O)[C@H](Cc1ccccc1)NC(=O)O[C@H]1CCOC1)S(=O)(=O)c1ccc(N)cc1 [AMPRENAVIR]	630
COC(=O)N[C@H](C(=O)N[C@@H](Cc1ccccc1)[C@@H](O)CN(Cc1ccc(-c2ccccn2)cc1)NC(=O)[C@@H](NC(=O)OC)C(C)(C)C)C(C)(C)C [ATAZANAVIR]	5

System: Human immunodeficiency virus 2
Experiment: Antiviral activity against HIV2 ROD with protease G17N/V47A mutation infected in human CEM cells assessed as inhibition of virus production after 7 days by Lenti-RT activity assay
Assay type: functional, organism-based
Conditions: Human immunodeficiency virus 2, ROD, CCRF-CEM, 168 h
Summary of the method: as §6

Structure (SMILES)	EC50 [nM]
CC(C)CN(C[C@@H](O)[C@H](Cc1ccccc1)NC(=O)O[C@H]1CCOC1)S(=O)(=O)c1ccc(N)cc1 [AMPRENAVIR]	404
COC(=O)N[C@H](C(=O)N[C@@H](Cc1ccccc1)[C@@H](O)CN(Cc1ccc(-c2ccccn2)cc1)NC(=O)[C@@H](NC(=O)OC)C(C)(C)C)C(C)(C)C [ATAZANAVIR]	3

System: Human immunodeficiency virus 2
Experiment: Ratio of EC50 for HIV2 ROD with protease G17N mutation to EC50 for wild type HIV2 ROD
Assay type: functional
Conditions: not given
Summary of the method: as §6

Structure (SMILES)	Ratio EC50
CC(C)CN(C[C@@H](O)[C@H](Cc1ccccc1)NC(=O)O[C@H]1CCOC1)S(=O)(=O)c1ccc(N)cc1 [AMPRENAVIR]	0.7
COC(=O)N[C@H](C(=O)N[C@@H](Cc1ccccc1)[C@@H](O)CN(Cc1ccc(-c2ccccn2)cc1)NC(=O)[C@@H](NC(=O)OC)C(C)(C)C)C(C)(C)C [ATAZANAVIR]	0.6

System: Human immunodeficiency virus 2
Experiment: Ratio of EC50 for HIV2 ROD with protease V47A mutation to EC50 for wild type HIV2 ROD
Assay type: functional
Conditions: not given
Summary of the method: as §6

Structure (SMILES)	Ratio EC50
CC(C)CN(C[C@@H](O)[C@H](Cc1ccccc1)NC(=O)O[C@H]1CCOC1)S(=O)(=O)c1ccc(N)cc1 [AMPRENAVIR]	0.7
COC(=O)N[C@H](C(=O)N[C@@H](Cc1ccccc1)[C@@H](O)CN(Cc1ccc(-c2ccccn2)cc1)NC(=O)[C@@H](NC(=O)OC)C(C)(C)C)C(C)(C)C [ATAZANAVIR]	0.1

System: Human immunodeficiency virus 2
Experiment: Ratio of EC50 for HIV2 ROD with protease G17N/V47A mutation to EC50 for wild type HIV2 ROD
Assay type: functional
Conditions: not given
Summary of the method: as §6

Structure (SMILES)	Ratio EC50
CC(C)CN(C[C@@H](O)[C@H](Cc1ccccc1)NC(=O)O[C@H]1CCOC1)S(=O)(=O)c1ccc(N)cc1 [AMPRENAVIR]	0.5
COC(=O)N[C@H](C(=O)N[C@@H](Cc1ccccc1)[C@@H](O)CN(Cc1ccc(-c2ccccn2)cc1)NC(=O)[C@@H](NC(=O)OC)C(C)(C)C)C(C)(C)C [ATAZANAVIR]	0.1

System: Human immunodeficiency virus 1
Experiment: Antiviral activity against HIV1 NL4-3 infected in human MT4 cells assessed as reduction in virus-induced cytopathic effect after 5 days by MTT assay
Assay type: functional, organism-based
Conditions: Human immunodeficiency virus 1, NL4-3, MT4, 120 h
Summary of the method: as §1

Structure (SMILES)	EC50 [nM]
CC(C)CN(C[C@@H](O)[C@H](Cc1ccccc1)NC(=O)O[C@H]1CCOC1)S(=O)(=O)c1ccc(N)cc1 [AMPRENAVIR]	72
COC(=O)N[C@H](C(=O)N[C@@H](Cc1ccccc1)[C@@H](O)CN(Cc1ccc(-c2ccccn2)cc1)NC(=O)[C@@H](NC(=O)OC)C(C)(C)C)C(C)(C)C [ATAZANAVIR]	5
